Measurements as given in ChEMBL document CHEMBL1152317, “Hypoglycemic activity of extracts and compounds from the leaves of Hintonia standleyana and H. latiflora: potential alternatives to the use of the stem bark of these species” (2009).

Experiments:
Type in all cases: functional
Rattus norvegicus [1] = assay: Hypoglycemic activity in normal Wistar rat assessed as variation in glycemia at 10 mg/kg administered via intragastric route after 1.5 hrs by glucose oxidase method relative to control
In short: (§1)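 Normoglycemic rats (180–220 g), 6 per group, standard pellet diet and water ad libitum. Test agent was suspended in 0.05% Tween 80 in saline and given by gavage. Controls got vehicle at 0.5 mL/100 g. Tail-incision blood was sampled at 0 h and after dosing and read by glucometer. Glycemia change was expressed as % of the 0 h value; ANOVA with Dunnett's test versus vehicle.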

Rattus norvegicus [2] = assay: Hypoglycemic activity in normal Wistar rat assessed as variation in glycemia at 10 mg/kg administered via intragastric route after 3 hrs by glucose oxidase method relative to control; in short: as §1
Rattus norvegicus [3] = assay: Hypoglycemic activity in normal Wistar rat assessed as variation in glycemia at 10 mg/kg administered via intragastric route after 5 hrs by glucose oxidase method relative to control; in short: as §1
Rattus norvegicus [4] = assay: Hypoglycemic activity in normal Wistar rat assessed as variation in glycemia at 10 mg/kg administered via intragastric route after 7 hrs by glucose oxidase method relative to control; in short: as §1
Rattus norvegicus [5] = assay: Hypoglycemic activity in normal Wistar rat assessed as variation in glycemia at 10 mg/kg administered via intragastric route after 9 hrs by glucose oxidase method relative to control; in short: as §1
Rattus norvegicus [6] = assay: Antihyperglycemic activity in streptozotocin-induced diabetic Wistar rat assessed as variation in glycemia at 10 mg/kg administered via intragastric route 7 days after streptozotocin challenge measured after 1.5 hrs of compound administration by glucose oxidase method relative to control
In short: (§2)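 Diabetes induced by single ip streptozotocin 50 mg/kg in 0.1 M citrate buffer pH 4.5; rats with glucose above 250 mg/dL after 7 days included. Rats 180–220 g, 6 per group. Test agent suspended in 0.05% Tween 80 in saline, given intragastrically; vehicle controls. Tail-vein blood sampled at 0 h and after dosing; glucometer reading; % change calculated from 0 h value.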

Rattus norvegicus [7] = assay: Antihyperglycemic activity in streptozotocin-induced diabetic Wistar rat assessed as variation in glycemia at 10 mg/kg administered via intragastric route 7 days after streptozotocin challenge measured after 3 hrs of compound administration by glucose oxidase method relative to control; in short: as §2
Rattus norvegicus [8] = assay: Antihyperglycemic activity in streptozotocin-induced diabetic Wistar rat assessed as variation in glycemia at 10 mg/kg administered via intragastric route 7 days after streptozotocin challenge measured after 5 hrs of compound administration by glucose oxidase method relative to control; in short: as §2
Rattus norvegicus [9] = assay: Antihyperglycemic activity in streptozotocin-induced diabetic Wistar rat assessed as variation in glycemia at 10 mg/kg administered via intragastric route 7 days after streptozotocin challenge measured after 7 hrs of compound administration by glucose oxidase method relative to control; in short: as §2
Rattus norvegicus [10] = assay: Antihyperglycemic activity in streptozotocin-induced diabetic Wistar rat assessed as variation in glycemia at 10 mg/kg administered via intragastric route 7 days after streptozotocin challenge measured after 9 hrs of compound administration by glucose oxidase method relative to control; in short: as §2

Which results are given for CC(=O)OC[C@H]1O[C@@H](Oc2cc(O)cc3oc(=O)cc(-c4ccc(O)c(O)c4)c23)[C@H](O)[C@@H](O)[C@H]1O?
Activity (Rattus norvegicus [1]): -9.2%; Activity (Rattus norvegicus [2]): -29.9%; Activity (Rattus norvegicus [3]): -28.6%; Activity (Rattus norvegicus [4]): -25%; Activity (Rattus norvegicus [5]): -30.6%; Activity (Rattus norvegicus [6]): -5%; Activity (Rattus norvegicus [7]): -20.7%; Activity (Rattus norvegicus [8]): -29.5%; Activity (Rattus norvegicus [9]): -34.7%; Activity (Rattus norvegicus [10]): -37.2%

Which Activity (Rattus norvegicus [1]) does the source give for COc1ccc(Cl)cc1C(=O)NCCc1ccc(S(=O)(=O)NC(=O)NC2CCCCC2)cc1 [GLYBURIDE] here?
The Activity was -8.4%.

What about the Activity (Rattus norvegicus [2]) of the same compound?
The Activity was -30.1%.

What about the Activity (Rattus norvegicus [3]) of the same compound?
Its Activity is -47.6%.

And the Activity (Rattus norvegicus [4])?
The Activity was -41.8%.

What about the Activity (Rattus norvegicus [5]) of the same compound?
Its Activity is -37.1%.

What about the Activity (Rattus norvegicus [6]) of the same compound?
Its Activity is -13.7%.

And the Activity (Rattus norvegicus [7])?
Its Activity is -35.5%.

And the Activity (Rattus norvegicus [8])?
The Activity was -35.9%.

And the Activity (Rattus norvegicus [9])?
Its Activity is -35.2%.

And the Activity (Rattus norvegicus [10])?
Its Activity is -36.7%.

Which Activity (Rattus norvegicus [1]) does the source give for CC(=O)OC[C@H]1O[C@@H](Oc2cc(O)cc3oc(=O)cc(-c4ccc(O)cc4)c23)[C@H](O)[C@@H](O)[C@H]1O here?
Its Activity is -10.3%.

What about the Activity (Rattus norvegicus [2]) of the same compound?
Its Activity is -17.8%.

And the Activity (Rattus norvegicus [3])?
Its Activity is -20.9%.

And the Activity (Rattus norvegicus [4])?
Its Activity is -27.2%.

What about the Activity (Rattus norvegicus [5]) of the same compound?
Its Activity is -24%.

And the Activity (Rattus norvegicus [6])?
The Activity was -11%.

And the Activity (Rattus norvegicus [7])?
Its Activity is -24.9%.

And the Activity (Rattus norvegicus [8])?
The Activity was -22.7%.

And the Activity (Rattus norvegicus [9])?
The Activity was -25.2%.

What about the Activity (Rattus norvegicus [10]) of the same compound?
The Activity was -27.1%.
